Data reported in ChEMBL document CHEMBL2010709, “Pinophilins A and B, inhibitors of mammalian A-, B-, and Y-family DNA polymerases and human cancer cell proliferation” (J Nat Prod, 2012).
Calls of active or inactive are those of the source. The calls are words filed in the database; no cut-off is given here.

Columns and labels:
[1] = test system: Brassica oleracea var. botrytis; test: Inhibition of cauliflower DNA polymerase alpha assessed as inhibition of incorporation of dTTP into activated DNA primer after 60 mins
[2] = Inhibition of rice cv. Nipponbare recombinant C-terminal-His6-tagged DNA polymerase lambda expressed in Escherichia coli assessed as inhibition of incorporation of dTTP into poly(dA)/oligo(dT)18 after 60 mins; set-up: species or system Oryza sativa
How it was run: (§1)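 Compound in DMSO was sonicated for 30 s, then held with enzyme (0.05 units final) at 0 °C for 10 min in 50 mM Tris-HCl pH 7.5, 1 mM DTT, 50% glycerol, 0.1 mM EDTA. The mixture was added to the standard reaction mix with poly(dA)/oligo(dT)18 (A/T = 2/1) and dTTP, 37 °C, 60 min. Activity was relative to no-inhibitor control; mean ± SE, three independent experiments.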

Thermus aquaticus = test: Inhibition of Thermus aquaticus DNA polymerase assessed as inhibition of incorporation of dTTP into activated DNA primer after 60 mins
[3] = molecular target: T1, DNA polymerase delta catalytic subunit (Homo sapiens, UniProt P28340); test: Inhibition of human DNA polymerase delta assessed as inhibition of incorporation of dTTP into poly(dA)/oligo(dT)18 after 60 mins; how it was run: as §1
T1 sequence (P28340 whole entry): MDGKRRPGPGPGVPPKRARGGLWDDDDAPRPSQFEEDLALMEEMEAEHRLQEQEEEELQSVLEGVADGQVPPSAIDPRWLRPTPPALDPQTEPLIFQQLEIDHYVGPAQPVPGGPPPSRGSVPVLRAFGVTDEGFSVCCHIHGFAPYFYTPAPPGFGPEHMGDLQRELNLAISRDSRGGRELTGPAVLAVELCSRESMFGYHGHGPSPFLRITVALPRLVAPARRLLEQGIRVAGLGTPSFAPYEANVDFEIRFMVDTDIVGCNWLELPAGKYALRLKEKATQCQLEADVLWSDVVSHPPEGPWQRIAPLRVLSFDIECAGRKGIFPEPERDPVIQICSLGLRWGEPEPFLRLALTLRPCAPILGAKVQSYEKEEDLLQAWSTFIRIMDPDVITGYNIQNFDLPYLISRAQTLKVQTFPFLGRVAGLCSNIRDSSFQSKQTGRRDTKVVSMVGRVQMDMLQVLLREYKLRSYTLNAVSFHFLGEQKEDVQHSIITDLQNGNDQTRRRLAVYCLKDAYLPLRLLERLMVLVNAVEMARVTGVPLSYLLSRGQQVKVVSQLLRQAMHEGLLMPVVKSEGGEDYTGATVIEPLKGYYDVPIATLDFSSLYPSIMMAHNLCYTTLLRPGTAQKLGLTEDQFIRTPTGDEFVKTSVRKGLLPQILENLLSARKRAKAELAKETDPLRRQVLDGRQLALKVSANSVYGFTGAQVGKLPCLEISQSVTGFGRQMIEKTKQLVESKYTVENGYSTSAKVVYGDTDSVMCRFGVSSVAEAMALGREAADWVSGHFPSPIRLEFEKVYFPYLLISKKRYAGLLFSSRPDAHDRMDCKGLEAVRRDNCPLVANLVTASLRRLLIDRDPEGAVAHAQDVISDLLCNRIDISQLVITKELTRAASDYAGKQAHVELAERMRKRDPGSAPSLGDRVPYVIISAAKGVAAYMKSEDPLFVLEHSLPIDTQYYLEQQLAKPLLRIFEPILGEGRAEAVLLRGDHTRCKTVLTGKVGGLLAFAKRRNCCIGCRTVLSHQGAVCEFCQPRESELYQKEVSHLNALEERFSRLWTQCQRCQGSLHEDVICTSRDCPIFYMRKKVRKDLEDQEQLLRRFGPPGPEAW

[4] = molecular target: DNA-directed DNA/RNA polymerase mu (Homo sapiens, UniProt Q9NP87); test: Inhibition of human His-tagged recombinant DNA polymerase mu expressed in Escherichia coli BL21 assessed as inhibition of incorporation of dTTP into poly(dA)/oligo(dT)18 after 60 mins; how it was run: as §1
HeLa = test: Growth inhibition of human HeLa cells after 24 hrs by WST-1 assay; type: functional
How it was run: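 Cancer cells were grown in McCoy's 5A with 10% FBS and penicillin/streptomycin, 37 °C, 5% CO2. Cells were seeded at 1 × 10^4 per well, cultured 12 h, then given compound (10 mM DMSO stock diluted in medium, 0.5% DMSO) for 24 h. WST-1 was added for 4 h and absorbance read at 450/630 nm. GI50 given as mean ± SE, five independent experiments.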

[5] = molecular target: Inosine-5'-monophosphate dehydrogenase 2 (Mus musculus, UniProt P24547); test: Inhibition of mouse IMP dehydrogenase 2
DNA polymerase kappa = molecular target: T2, DNA polymerase kappa (Homo sapiens, UniProt Q9UBT6); test: Inhibition of human C-terminal-His6-tagged DNA polymerase kappa expressed in Escherichia coli assessed as inhibition of incorporation of dTTP into poly(dA)/oligo(dT)18 after 60 mins; how it was run: as §1
T2 sequence (Q9UBT6 whole entry): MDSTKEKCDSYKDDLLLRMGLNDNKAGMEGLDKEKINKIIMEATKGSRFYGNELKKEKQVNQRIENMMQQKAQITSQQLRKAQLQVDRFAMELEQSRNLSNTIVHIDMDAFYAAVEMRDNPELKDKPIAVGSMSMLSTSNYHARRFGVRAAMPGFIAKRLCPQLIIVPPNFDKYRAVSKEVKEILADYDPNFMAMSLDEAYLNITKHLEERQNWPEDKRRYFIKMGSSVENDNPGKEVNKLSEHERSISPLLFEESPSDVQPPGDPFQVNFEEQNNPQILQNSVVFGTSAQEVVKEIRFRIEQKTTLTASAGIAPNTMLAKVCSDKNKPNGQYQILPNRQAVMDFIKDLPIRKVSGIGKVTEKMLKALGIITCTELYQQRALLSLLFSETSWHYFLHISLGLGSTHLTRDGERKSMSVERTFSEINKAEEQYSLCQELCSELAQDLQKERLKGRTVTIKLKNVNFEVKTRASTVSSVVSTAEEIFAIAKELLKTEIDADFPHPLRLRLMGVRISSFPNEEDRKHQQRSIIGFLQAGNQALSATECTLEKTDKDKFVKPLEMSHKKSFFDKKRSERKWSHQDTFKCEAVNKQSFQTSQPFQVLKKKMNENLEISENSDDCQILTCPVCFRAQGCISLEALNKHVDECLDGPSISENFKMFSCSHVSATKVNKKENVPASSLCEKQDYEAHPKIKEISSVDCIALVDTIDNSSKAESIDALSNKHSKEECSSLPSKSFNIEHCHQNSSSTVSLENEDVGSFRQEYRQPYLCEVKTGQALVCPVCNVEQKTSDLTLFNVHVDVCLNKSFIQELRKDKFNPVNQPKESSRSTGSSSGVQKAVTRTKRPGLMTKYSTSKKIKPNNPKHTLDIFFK

Polynucleotide kinase = Polynucleotide kinase (Enterobacteria phage T4, UniProt P06855); test: Inhibition of T4 arnN8l pseT 1 polynucleotide kinase assessed as inhibition of Salmon sperm DNA phosphorylation using [gamma32P]ATP by liquid scintillation counting; set-up: species or system Tequatrovirus T4
DNA polymerase beta = DNA polymerase beta (Rattus norvegicus, UniProt P06766); test: Inhibition of rat DNA polymerase beta expressed in Escherichia coli JMpbeta5 assessed as inhibition of incorporation of dTTP into poly(dA)/oligo(dT)18 after 60 mins; how it was run: as §1

Chain of Polynucleotide kinase (P06855 whole entry, looked up): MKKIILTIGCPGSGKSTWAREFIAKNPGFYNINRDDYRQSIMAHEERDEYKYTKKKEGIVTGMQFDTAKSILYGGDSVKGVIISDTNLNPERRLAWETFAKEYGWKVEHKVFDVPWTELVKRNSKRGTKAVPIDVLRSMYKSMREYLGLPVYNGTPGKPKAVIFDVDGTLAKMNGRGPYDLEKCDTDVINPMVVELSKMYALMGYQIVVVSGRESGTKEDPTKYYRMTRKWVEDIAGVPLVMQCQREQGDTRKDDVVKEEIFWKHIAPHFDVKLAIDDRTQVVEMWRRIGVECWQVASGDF
Chain of DNA-directed DNA/RNA polymerase mu (Q9NP87 whole entry): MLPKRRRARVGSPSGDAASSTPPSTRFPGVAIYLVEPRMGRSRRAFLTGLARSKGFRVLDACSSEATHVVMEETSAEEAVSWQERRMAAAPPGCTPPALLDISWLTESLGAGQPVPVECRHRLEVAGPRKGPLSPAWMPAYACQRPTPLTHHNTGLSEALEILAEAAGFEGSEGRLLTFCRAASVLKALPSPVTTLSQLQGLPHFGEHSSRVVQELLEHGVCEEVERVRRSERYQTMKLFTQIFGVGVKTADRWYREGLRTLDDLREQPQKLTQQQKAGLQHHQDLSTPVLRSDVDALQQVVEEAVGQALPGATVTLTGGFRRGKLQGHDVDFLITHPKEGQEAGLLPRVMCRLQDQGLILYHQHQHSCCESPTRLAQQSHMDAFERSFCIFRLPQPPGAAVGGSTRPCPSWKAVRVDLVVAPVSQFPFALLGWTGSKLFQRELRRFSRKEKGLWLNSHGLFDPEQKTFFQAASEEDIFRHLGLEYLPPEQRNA
Chain of Inosine-5'-monophosphate dehydrogenase 2 (P24547 whole entry): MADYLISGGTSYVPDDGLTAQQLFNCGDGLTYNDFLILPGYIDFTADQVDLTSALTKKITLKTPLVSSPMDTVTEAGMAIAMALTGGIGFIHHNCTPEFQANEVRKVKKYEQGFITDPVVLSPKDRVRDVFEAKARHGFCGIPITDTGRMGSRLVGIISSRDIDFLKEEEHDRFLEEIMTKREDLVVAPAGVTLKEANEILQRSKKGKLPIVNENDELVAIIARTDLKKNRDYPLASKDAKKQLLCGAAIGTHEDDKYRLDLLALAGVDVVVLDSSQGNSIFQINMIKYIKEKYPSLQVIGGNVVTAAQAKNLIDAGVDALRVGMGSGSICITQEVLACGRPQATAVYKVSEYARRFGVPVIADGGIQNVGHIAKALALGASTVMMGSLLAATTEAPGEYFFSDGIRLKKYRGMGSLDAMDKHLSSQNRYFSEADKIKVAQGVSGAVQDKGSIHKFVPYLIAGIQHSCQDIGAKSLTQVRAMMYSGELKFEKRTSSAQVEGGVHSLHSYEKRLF

C/C=C/C1=CC2=CC(=O)[C@@](C)(O)[C@@H](OC(=O)c3c(C)cc(O)cc3O)[C@@H]2CO1
inhibition [1]: inactive
IC50 [2]: > 200 µM
inhibition (Thermus aquaticus): inactive
IC50 [3]: 68 µM
IC50 [4]: > 200 µM
GI50 (HeLa): 68.8 µM
IC50 [5]: > 200 µM
IC50 (DNA polymerase kappa): 59.8 µM
IC50 (Polynucleotide kinase): > 200 µM
IC50 (DNA polymerase beta): > 200 µM

Cc1cc(O)cc(O)c1C(=O)O[C@H]1[C@@H]2COC(/C=C/CO)=CC2=CC(=O)[C@@]1(C)O [PINOPHILIN B]
inhibition [1]: inactive
IC50 [2]: > 200 µM
inhibition (Thermus aquaticus): inactive
IC50 [3]: 96.4 µM
IC50 [4]: > 200 µM
GI50 (HeLa): 99 µM
IC50 [5]: > 200 µM
IC50 (DNA polymerase kappa): 88.9 µM
IC50 (Polynucleotide kinase): > 200 µM
IC50 (DNA polymerase beta): > 200 µM

C/C=C/C1=CC2=CC(=O)[C@@](C)(OC(=O)c3c(C)cc(O)cc3O)[C@@H](O)[C@@H]2CO1 [PINOPHILIN A]
inhibition [1]: inactive
IC50 [2]: > 200 µM
inhibition (Thermus aquaticus): inactive
IC50 [3]: 54.5 µM
IC50 [4]: > 200 µM
GI50 (HeLa): 55.6 µM
IC50 [5]: > 200 µM
IC50 (DNA polymerase kappa): 48.6 µM
IC50 (Polynucleotide kinase): > 200 µM
IC50 (DNA polymerase beta): > 200 µM
